Data from ChEMBL document CHEMBL5321266, “Discovery of a Series of Indane-Containing NBTIs with Activity against Multidrug-Resistant Gram-Negative Pathogens” (ACS Med Chem Lett, 2023).
In brackets after ≈: the same amount, converted by molar mass.

Experiments:
Klebsiella pneumoniae = test: Antibacterial activity against Klebsiella pneumoniae ATCC BAA-1705 incubated for 20 to 24 hrs by CLSI based broth microdilution method; assay type: functional; details: time 20-24 hrs
[1] = target: Voltage-gated inwardly rectifying potassium channel KCNH2 (Homo sapiens, UniProt Q12809); test: Inhibition of human ERG expressed in CHO cells by automated path clamp method; assay type: toxicity, cell-based; details: for inhibition (INH): human, cho
Outline: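 Patch-clamp electrophysiology on the hERG ion channel, recorded at 37 °C; the IC₅₀ was determined.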

Escherichia coli = test: Antibacterial activity against Escherichia coli ATCC 25922 incubated for 20 to 24 hrs by CLSI based broth microdilution method; assay type: functional; details: time 20-24 hrs
DNA gyrase [2] = target: T1, DNA gyrase (Escherichia coli, UniProt P0AES4+P0AES6); test: Inhibition of Escherichia coli DNA gyrase ATPase activity incubated for 80 mins; assay type: protein-complex assay
Pseudomonas aeruginosa = test: Antibacterial activity against Pseudomonas aeruginosa ATCC 27853 incubated for 20 to 24 hrs by CLSI based broth microdilution method; assay type: functional; details: time 20-24 hrs
Acinetobacter baumannii = test: Antibacterial activity against Acinetobacter baumannii ATCC 19606 incubated for 20 to 24 hrs by CLSI based broth microdilution method; assay type: functional; details: time 20-24 hrs
DNA gyrase [3] = target: T1, DNA gyrase; test: Inhibition of Escherichia coli DNA gyrase supercoiling activity using relaxed pBR322 DNA as substrate preincubated for 5 mins followed by enzyme addition and measured after 1 hr by agarose gel electrophoresis; assay type: protein-complex assay
[4] = target: DNA topoisomerase 2-alpha (Homo sapiens, UniProt P11388); test: Inhibition of human topoisomerase 2 alpha decatenation activity using kDNA as substrate preincubated for 5 mins followed by enzyme addition and measured after 1 hr by agarose gel electrophoresis
[5] = Inhibition of Escherichia coli topoisomerase 4 decatenation activity using kDNA as substrate preincubated for 5 mins followed by enzyme addition and measured after 1 hr by agarose gel electrophoresis method

Sequence of Voltage-gated inwardly rectifying potassium channel KCNH2 (Q12809 whole entry): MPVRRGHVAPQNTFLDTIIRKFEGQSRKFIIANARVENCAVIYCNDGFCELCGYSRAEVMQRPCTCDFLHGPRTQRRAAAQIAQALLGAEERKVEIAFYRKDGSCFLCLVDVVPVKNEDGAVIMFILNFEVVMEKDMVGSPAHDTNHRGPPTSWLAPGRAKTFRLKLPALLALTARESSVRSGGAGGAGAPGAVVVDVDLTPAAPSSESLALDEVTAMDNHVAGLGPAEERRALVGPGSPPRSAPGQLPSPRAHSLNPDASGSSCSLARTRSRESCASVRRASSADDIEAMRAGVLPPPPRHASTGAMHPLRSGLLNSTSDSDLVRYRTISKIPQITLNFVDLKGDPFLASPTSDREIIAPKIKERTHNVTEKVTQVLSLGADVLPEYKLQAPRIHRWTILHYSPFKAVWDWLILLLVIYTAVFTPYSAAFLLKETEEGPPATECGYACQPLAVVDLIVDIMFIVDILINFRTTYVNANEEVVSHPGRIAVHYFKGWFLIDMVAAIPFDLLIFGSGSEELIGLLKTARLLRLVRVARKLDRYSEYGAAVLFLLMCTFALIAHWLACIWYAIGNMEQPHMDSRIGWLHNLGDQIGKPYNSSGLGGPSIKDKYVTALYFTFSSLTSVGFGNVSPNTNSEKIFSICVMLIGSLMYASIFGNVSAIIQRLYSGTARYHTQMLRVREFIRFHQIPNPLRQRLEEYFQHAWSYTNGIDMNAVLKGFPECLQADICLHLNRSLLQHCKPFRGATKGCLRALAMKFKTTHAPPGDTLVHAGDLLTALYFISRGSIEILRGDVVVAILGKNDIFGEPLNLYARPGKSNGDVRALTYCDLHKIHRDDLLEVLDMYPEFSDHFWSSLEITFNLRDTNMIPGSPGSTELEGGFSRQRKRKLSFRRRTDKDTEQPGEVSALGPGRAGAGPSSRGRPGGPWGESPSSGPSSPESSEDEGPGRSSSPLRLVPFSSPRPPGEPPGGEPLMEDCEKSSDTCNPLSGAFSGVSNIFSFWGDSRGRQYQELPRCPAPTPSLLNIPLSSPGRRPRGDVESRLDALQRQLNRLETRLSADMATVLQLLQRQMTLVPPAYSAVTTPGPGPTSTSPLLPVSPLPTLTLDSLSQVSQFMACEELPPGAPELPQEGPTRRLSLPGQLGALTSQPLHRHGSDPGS
Sequence of DNA topoisomerase 2-alpha (P11388 whole entry): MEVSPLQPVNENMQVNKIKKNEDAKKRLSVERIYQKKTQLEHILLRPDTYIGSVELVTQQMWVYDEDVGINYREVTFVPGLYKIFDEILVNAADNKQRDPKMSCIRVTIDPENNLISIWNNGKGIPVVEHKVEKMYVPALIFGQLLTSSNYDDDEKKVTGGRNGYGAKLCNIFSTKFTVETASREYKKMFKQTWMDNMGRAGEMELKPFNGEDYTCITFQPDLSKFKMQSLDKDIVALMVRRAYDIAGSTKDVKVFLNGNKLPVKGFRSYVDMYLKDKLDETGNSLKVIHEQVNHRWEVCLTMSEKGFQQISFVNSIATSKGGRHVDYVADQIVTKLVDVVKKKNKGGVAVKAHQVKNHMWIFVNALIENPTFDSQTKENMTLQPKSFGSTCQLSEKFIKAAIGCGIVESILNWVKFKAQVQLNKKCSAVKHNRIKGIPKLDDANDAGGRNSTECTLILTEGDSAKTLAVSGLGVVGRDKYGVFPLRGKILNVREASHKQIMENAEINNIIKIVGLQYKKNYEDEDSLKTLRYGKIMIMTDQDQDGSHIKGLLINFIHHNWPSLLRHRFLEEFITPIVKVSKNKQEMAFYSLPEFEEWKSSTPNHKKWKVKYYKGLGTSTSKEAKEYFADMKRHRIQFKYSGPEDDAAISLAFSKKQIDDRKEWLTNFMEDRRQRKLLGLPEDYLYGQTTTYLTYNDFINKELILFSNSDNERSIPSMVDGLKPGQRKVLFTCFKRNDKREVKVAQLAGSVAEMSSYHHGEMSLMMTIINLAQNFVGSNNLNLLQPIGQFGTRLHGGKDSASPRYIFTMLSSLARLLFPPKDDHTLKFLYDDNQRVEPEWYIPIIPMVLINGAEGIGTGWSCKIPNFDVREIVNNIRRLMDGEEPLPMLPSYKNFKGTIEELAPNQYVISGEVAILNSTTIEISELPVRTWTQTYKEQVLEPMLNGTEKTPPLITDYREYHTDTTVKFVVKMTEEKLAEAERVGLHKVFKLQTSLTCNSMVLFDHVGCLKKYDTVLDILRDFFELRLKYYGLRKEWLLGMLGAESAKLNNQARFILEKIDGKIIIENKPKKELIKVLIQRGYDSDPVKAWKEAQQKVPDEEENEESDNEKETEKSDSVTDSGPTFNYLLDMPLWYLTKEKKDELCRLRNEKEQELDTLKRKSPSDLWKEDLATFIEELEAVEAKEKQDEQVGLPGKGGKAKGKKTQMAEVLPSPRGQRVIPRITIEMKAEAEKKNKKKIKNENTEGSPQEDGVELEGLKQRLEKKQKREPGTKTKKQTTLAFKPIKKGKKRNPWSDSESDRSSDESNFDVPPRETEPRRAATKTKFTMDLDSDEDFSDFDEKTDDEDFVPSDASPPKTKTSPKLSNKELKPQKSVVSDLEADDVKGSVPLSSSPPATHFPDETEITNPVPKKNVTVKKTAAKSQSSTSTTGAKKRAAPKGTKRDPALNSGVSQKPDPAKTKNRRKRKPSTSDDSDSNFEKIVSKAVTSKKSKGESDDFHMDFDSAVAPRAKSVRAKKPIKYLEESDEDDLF

Compound	MIC (Klebsiella pneumoniae) [µg/mL]	inhibition (INH) [1]	MIC (Escherichia coli) [µg/mL]	IC50 (DNA gyrase [2]) [nM]	MIC (Pseudomonas aeruginosa) [µg/mL]	MIC (Acinetobacter baumannii) [µg/mL]	IC50 (DNA gyrase [3]) [nM]	IC50 [1] [nM]	IC50 [4] [nM]	IC50 [5] [nM]
O=C1COc2ccc(N3CC(CCNC4Cc5cccc(Cl)c5C4)OC3=O)nc2N1 (stereo not given)	16 (≈ 37.3 µM)	Active	2 (≈ 4.66 µM)	290	16 (≈ 37.3 µM)	4 (≈ 9.33 µM)				
N#Cc1cccc2c1CC(CNCCC1CN(c3ccc4c(n3)NC(=O)CO4)C(=O)O1)C2 (stereo not given)	1 (≈ 2.31 µM)		≤ 0.06	21	0.5 (≈ 1.15 µM)	0.125 (≈ 0.288 µM)	100	900	> 100000	160
O=C1COc2ccc(N3CC(CCNCC4Cc5cccc(Cl)c5C4)OC3=O)nc2N1 (stereo not given)	2 (≈ 4.52 µM)	Active	0.125 (≈ 0.282 µM)	90	2 (≈ 4.52 µM)	0.125 (≈ 0.282 µM)				
O=c1cc(NCC2CN(CC3Cc4ccnc(Cl)c4C3)C2)c2cc(F)ccc2o1 (stereo not given)	32 (≈ 77.3 µM)	Active	2 (≈ 4.83 µM)	160	8 (≈ 19.3 µM)	4 (≈ 9.66 µM)				
O=C1COc2ccc(N3CC(CNCC4Cc5cccc(Cl)c5C4)OC3=O)nc2N1 (stereo not given)	32 (≈ 74.6 µM)	Active	0.5 (≈ 1.17 µM)	230	8 (≈ 18.7 µM)	1 (≈ 2.33 µM)				
O=C1COc2ccc(N3CC(CNCCC4Cc5cccc(Cl)c5C4)OC3=O)nc2N1 (stereo not given)	4 (≈ 9.03 µM)	Active	0.25 (≈ 0.564 µM)	90	1 (≈ 2.26 µM)	0.25 (≈ 0.564 µM)				
O=C1COc2ccc(N3CC(CCCNC4Cc5ccccc5C4)OC3=O)nc2N1 (stereo not given)	16 (≈ 39.2 µM)	Active	2 (≈ 4.9 µM)	270	8 (≈ 19.6 µM)	8 (≈ 19.6 µM)				
N#Cc1cccc2c1CC(NCCCC1CN(c3ccc4c(n3)NC(=O)CO4)C(=O)O1)C2 (stereo not given)	2 (≈ 4.61 µM)	Active	0.25 (≈ 0.577 µM)	57	2 (≈ 4.61 µM)	0.5 (≈ 1.15 µM)				
O=C1COc2ccc(N3CC(CCNCC4Cc5ccccc5C4)OC3=O)nc2N1 (stereo not given)	8 (≈ 19.6 µM)	Active	1 (≈ 2.45 µM)	180	8 (≈ 19.6 µM)	2 (≈ 4.9 µM)				
O=C1COc2ccc(N3CC(CCNCC4Cc5cccc(F)c5C4)OC3=O)nc2N1 (stereo not given)	4 (≈ 9.38 µM)	Active	0.5 (≈ 1.17 µM)	100	4 (≈ 9.38 µM)	0.5 (≈ 1.17 µM)				
O=C1COc2ccc(N3CC(CCCNC4Cc5cccc(F)c5C4)OC3=O)nc2N1 (stereo not given)	4 (≈ 9.38 µM)	Active	0.5 (≈ 1.17 µM)	120	4 (≈ 9.38 µM)	1 (≈ 2.34 µM)				
O=C1COc2ccc(N3CC(CNC4Cc5cccc(Cl)c5C4)OC3=O)nc2N1 (stereo not given)	> 64	Active	8 (≈ 19.3 µM)	580	> 64	4 (≈ 9.64 µM)				
O=C1COc2ccc(N3CC(CCCNC4Cc5cccc(Cl)c5C4)OC3=O)nc2N1 (stereo not given)	2 (≈ 4.52 µM)	Active	0.25 (≈ 0.564 µM)	72	2 (≈ 4.52 µM)	0.5 (≈ 1.13 µM)				
O=C1COc2ccc(N3CC(CCNCCC4Cc5cccc(Cl)c5C4)OC3=O)nc2N1 (stereo not given)	8 (≈ 17.5 µM)	Active	0.5 (≈ 1.09 µM)	120	4 (≈ 8.75 µM)	1 (≈ 2.19 µM)				
O=C1COc2ccc(N3CC(CCCNC4CCc5c(Cl)cccc54)OC3=O)nc2N1 (stereo not given)	16 (≈ 36.1 µM)	Active	2 (≈ 4.52 µM)	190	8 (≈ 18.1 µM)	8 (≈ 18.1 µM)				
O=C1COc2ccc(N3CC(CCCNC4Cc5ccc(Cl)cc5C4)OC3=O)nc2N1 (stereo not given)	8 (≈ 18.1 µM)	Active	2 (≈ 4.52 µM)	250	16 (≈ 36.1 µM)	4 (≈ 9.03 µM)				
O=C1COc2ccc(N3CC(CCCNC4Cc5ccc(F)cc5C4)OC3=O)nc2N1 (stereo not given)	8 (≈ 18.8 µM)	Active	1 (≈ 2.34 µM)	160	16 (≈ 37.5 µM)	4 (≈ 9.38 µM)				
